Activity calls are given as the source filed them. The calls are words filed in the database; no cut-off is given here.
Key:
A549 [1] = assay: Reversal of GSK126 dependent antiinflammatory activity in human A549 cells assessed as decrease in Il1ra level by qRT-PCR analysis; type: functional, cell-based
A549 [2] = assay: Reversal of GSK126 dependent antiinflammatory activity in human A549 cells assessed as decrease in Ccl2 level by qRT-PCR analysis; type: functional, cell-based
A549 [3] = assay: Reversal of GSK126 dependent antiinflammatory activity in human A549 cells assessed as decrease in IL-6 level by qRT-PCR analysis; type: functional, cell-based
A549 [4] = assay: Reversal of GSK126 dependent antiinflammatory activity in human A549 cells assessed as decrease in Irak1 level by qRT-PCR analysis; type: functional, cell-based
[5] = target: Histone-lysine N-methyltransferase EZH2 (Mus musculus) (UniProt Q61188); assay: Inhibition of Ezh2 in mouse NSCLC cells infected with dox-inducible EZH2 shRNA assessed vinculin expression at 100 nM in presence of […] by immunoblot analysis; type: cell-based
Sequence of Histone-lysine N-methyltransferase EZH2 (Mus musculus) (Q61188 whole entry): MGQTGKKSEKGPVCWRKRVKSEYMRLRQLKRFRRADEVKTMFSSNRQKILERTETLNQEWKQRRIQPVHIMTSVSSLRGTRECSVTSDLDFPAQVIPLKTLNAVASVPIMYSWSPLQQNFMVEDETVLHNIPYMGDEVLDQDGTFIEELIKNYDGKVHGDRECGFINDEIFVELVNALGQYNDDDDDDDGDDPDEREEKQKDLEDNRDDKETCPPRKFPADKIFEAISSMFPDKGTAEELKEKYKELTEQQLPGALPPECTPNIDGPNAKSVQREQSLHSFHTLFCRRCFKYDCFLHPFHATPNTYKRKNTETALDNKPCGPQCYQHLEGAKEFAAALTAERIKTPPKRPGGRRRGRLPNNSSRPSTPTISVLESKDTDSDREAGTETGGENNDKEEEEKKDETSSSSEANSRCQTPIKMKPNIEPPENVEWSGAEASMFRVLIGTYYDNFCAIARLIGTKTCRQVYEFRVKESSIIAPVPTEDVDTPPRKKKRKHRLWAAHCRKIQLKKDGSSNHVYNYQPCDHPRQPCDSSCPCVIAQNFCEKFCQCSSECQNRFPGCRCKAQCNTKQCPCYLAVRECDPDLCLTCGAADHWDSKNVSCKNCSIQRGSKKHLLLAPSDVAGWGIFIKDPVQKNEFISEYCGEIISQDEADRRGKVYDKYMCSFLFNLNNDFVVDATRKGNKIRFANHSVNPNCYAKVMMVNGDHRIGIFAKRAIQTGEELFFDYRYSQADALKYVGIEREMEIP

NSCLC [6] = assay: Induction of cell cycle arrest in mouse NSCLC cell infected with dox-inducible EZH2 shRNA assessed as accumulation of cells at G0/G1 phase at 100 nM in presence of […] by FACS analysis; type: functional, cell-based
Method in brief: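 Kras G12D/+;Trp53-/- cells carrying dox-inducible EZH2 shRNA treated with or without dox and 100 nM GSK343 for 3 d. Cells then pulsed 45 min with 10 uM BrdU and stained with anti-BrdU-FITC and propidium iodide (5 ug/ml) with RNaseA, then analyzed by FACS. Three independent experiments; Student's t test.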

[7] = target: Histone-lysine N-methyltransferase EZH2 (Mus musculus) (UniProt Q61188); assay: Inhibition of Ezh2 in mouse NSCLC cells at 100 nM in presence of […] by immunoblot analysis; type: cell-based
NSCLC [8] = assay: Inhibition of colony formation in mouse NSCLC cell expressing Kras G12D/+ at 100 nM; type: functional, cell-based
Method in brief: (§1)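 Kras G12D/+;Trp53-/- cells treated with 100 nM GSK343 or GSK669 for 5 d, with or without dox, then replated at 250 or 500 cells per well for colony formation under continued treatment. Cell numbers taken relative to controls; colony size quantified automatically. Three independent experiments.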

[9] = target: Histone-lysine N-methyltransferase EZH2 (Mus musculus) (UniProt Q61188); assay: Inhibition of Ezh2 in mouse NSCLC cells expressing Kras G12D/+ assessed down-regulation of H3K27me3 level at 100 nM for 120 hrs by Immunoblot analysis; type: cell-based
NSCLC [10] = assay: Antiproliferative activity in mouse NSCLC cell expressing Kras G12D/+ assessed reduction in cell viability at 100 nM; type: functional, cell-based; method in brief: as §1

Row | inhibition [5] | inhibition [7] | inhibition [9] | Compound | Activity (A549 [1]) | Activity (A549 [2]) | Activity (A549 [3]) | Activity (A549 [4]) | Activity (NSCLC [6]) | inhibition (NSCLC [8]) | Activity (NSCLC [10])
1 | – | – | – | CC(C)(C)c1cnc(CSc2cnc(NC(=O)C3CCNCC3)s2)o1 | Active | Active | Active | Active | – | – | –
2 | – | – | – | CN1CC[C@H](c2c(O)cc(O)c3c(=O)cc(-c4ccccc4Cl)oc23)[C@H](O)C1 | Active | Active | Active | Active | – | – | –
3 | Active | Active | Active | CCCc1cc(C)[nH]c(=O)c1CNC(=O)c1cc(-c2ccnc(N3CCN(C)CC3)c2)cc2c1cnn2C(C)C | – | – | – | – | Active | Active | Active

Source: ChEMBL document CHEMBL5674884, “Ezh2 inhibition in Kras-driven lung cancer amplifies inflammation and associated vulnerabilities” (J Exp Med, 2018)
